The target of series [1] is T1, CYP1A1 (Homo sapiens, UniProt P04798).
T1 sequence (P04798 whole entry): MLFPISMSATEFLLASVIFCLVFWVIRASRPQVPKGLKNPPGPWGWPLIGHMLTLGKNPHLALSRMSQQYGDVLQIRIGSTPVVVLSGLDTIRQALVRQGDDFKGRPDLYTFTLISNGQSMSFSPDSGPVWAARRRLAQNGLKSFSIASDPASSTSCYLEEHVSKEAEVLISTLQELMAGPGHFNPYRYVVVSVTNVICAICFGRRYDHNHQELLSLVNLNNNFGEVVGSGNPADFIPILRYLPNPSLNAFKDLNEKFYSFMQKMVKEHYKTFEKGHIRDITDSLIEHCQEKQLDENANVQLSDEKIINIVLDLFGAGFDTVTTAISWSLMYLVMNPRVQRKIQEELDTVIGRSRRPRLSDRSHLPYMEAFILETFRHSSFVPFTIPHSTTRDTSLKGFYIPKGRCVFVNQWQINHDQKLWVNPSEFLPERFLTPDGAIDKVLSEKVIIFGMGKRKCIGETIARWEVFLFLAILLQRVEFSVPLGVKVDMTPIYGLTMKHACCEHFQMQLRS
Kind of series: Inhibition of recombinant human CYP1A1 expressed in baker's yeast-derived microsomes (Sacchrosomes) at 10 uM using 7-ethoxyresorufin substrate by EROD assay relative to control. Particulars: probe 7-ethoxyresorufin. In outline:
(§1)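 Yeast microsomes carrying recombinant CYP (Sacchrosomes). Substrates per isoform are 7-ethoxyresorufin, 3-cyano-7-ethoxycoumarin, EOMCC or dibenzylfluorescein, read as endpoint fluorescence. Background from compound-only wells without enzyme is subtracted. Independent triplicate runs; α-naphthoflavone positive control.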

Series [2] addresses T1, CYP1A1. Description: Inhibition of human recombinant CYP1A1 expressed in HEK293 cells at 10 uM using 7-ethoxyresorufin substrate preincubated for 30 mins followed by substrate addition and measured after 60 mins by fluorescence assay relative to control. In kind it is cell-based. Particulars: HEK293 cells expressing human recombinant CYP1A1, probe 7-ethoxyresorufin. In outline:
(§2)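 HEK293 cells adapted to suspension and transiently transfected with pcDNA3.1 plasmids carrying the individual CYP; 100×10^3 cells per well in triplicate. […] Fluorogenic substrate is then added at 5 μM and fluorescence read for 60 min.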

The next series addresses T2, Cytochrome P450 1A1 (Homo sapiens, UniProt P04798).
T2 sequence (P04798 whole entry): T1 sequence (P04798 whole entry)
Kind of series: Inhibition of human recombinant CYP1A1 expressed in HEK293 cells using 7-ethoxyresorufin substrate preincubated for 30 mins followed by substrate addition and measured after 60 mins by fluorescence assay relative to control. In kind it is cell-based. In outline: as §2

In a further series the target is T3, Cytochrome P450 1A2 (Homo sapiens, UniProt P05177).
T3 sequence (P05177 whole entry): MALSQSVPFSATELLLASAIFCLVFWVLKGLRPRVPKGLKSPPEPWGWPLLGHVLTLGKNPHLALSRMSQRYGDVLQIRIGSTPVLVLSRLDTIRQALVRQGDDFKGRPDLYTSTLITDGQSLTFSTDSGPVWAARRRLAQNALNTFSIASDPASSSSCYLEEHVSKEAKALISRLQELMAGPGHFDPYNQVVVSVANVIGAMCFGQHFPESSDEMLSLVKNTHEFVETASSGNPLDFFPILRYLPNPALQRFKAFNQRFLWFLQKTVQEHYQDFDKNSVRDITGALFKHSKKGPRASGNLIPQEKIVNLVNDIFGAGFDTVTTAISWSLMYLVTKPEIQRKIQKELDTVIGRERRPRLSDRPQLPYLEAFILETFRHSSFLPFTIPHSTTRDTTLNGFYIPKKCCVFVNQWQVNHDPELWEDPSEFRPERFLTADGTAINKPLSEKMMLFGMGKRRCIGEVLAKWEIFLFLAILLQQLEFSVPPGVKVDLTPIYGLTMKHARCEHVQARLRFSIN
Description: Inhibition of human recombinant CYP1A2 expressed in HEK293 cells using 3-cyano-7-ethoxycoumarin substrate preincubated for 30 mins followed by substrate addition and measured after 60 mins by fluorescence assay relative to control. The class given is ADME, cell-based. The method, boiled down: as §2

The target of another series is Cytochrome P450 3A4 (Homo sapiens, UniProt P08684). Description: Inhibition of human recombinant CYP3A4 expressed in HEK293 cells using dibenzylfluorescein substrate substrate preincubated for 30 mins followed by substrate addition and measured after 60 mins by fluorescence assay relative to control. The class given is ADME, cell-based. In outline: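 HEK293 cells adapted to suspension and transiently transfected with pcDNA3.1 plasmids carrying the individual CYP; 100×10^3 cells per well in triplicate. Fluorogenic substrate is then added at 5 μM and fluorescence read for 60 min.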

A further series deals with Cytochrome P450 2C9 (Homo sapiens, UniProt P11712). Kind of series: Inhibition of human recombinant CYP2C9 expressed in HEK293 cells using 3-cyano-7-ethoxycoumarin substrate substrate preincubated for 30 mins followed by substrate addition and measured after 60 mins by fluorescence assay relative to control. In kind it is ADME, cell-based. The method, boiled down: as §2

The next series deals with T4, CYP1B1 (Homo sapiens, UniProt Q16678).
T4 sequence (Q16678 whole entry): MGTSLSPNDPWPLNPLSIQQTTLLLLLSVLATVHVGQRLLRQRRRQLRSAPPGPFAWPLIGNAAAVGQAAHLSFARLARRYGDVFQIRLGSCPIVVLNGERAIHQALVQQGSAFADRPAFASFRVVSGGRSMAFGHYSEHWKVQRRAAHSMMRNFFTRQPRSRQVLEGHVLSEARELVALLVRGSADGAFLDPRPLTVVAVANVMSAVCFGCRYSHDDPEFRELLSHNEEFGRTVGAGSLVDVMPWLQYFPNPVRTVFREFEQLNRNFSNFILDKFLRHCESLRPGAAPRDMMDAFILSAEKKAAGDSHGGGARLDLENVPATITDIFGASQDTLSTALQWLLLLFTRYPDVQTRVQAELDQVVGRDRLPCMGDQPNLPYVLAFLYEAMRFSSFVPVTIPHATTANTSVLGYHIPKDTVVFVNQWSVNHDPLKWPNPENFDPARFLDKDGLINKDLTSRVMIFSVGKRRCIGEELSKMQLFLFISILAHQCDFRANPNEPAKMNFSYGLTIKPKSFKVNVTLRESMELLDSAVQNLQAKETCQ
Description: Inhibition of recombinant human CYP1B1 expressed in baker's yeast-derived microsomes (Sacchrosomes) at 10 uM using 7-ethoxyresorufin substrate by EROD assay relative to control. The class given is ADME. The following applies: probe 7-ethoxyresorufin. In outline: (§3)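 Yeast microsomes carrying recombinant CYP (Sacchrosomes). […] Substrates per isoform are 7-ethoxyresorufin, 3-cyano-7-ethoxycoumarin, EOMCC or dibenzylfluorescein, read as endpoint fluorescence. Background from compound-only wells without enzyme is subtracted. Independent triplicate runs; α-naphthoflavone positive control.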

The next series addresses CYP2C19 (Homo sapiens, UniProt P33261). Kind of series: Inhibition of recombinant human CYP2C19 expressed in baker's yeast-derived microsomes (Sacchrosomes) at 10 uM using 3-cyano-7-ethoxycoumarin substrate by EROD assay relative to control. Particulars: probe 3-cyano-7-ethoxycoumarin. In kind it is ADME. The method, boiled down: as §3
The next series deals with T5, Cytochrome P450 1B1 (Homo sapiens, UniProt Q16678).
T5 sequence (Q16678 whole entry): T4 sequence (Q16678 whole entry)
Description: Inhibition of human recombinant CYP1B1 expressed in HEK293 cells using 7-ethoxyresorufin substrate substrate preincubated for 30 mins followed by substrate addition and measured after 60 mins by fluorescence assay relative to control. The class given is ADME, cell-based. In outline:
as §2

The next series addresses Cytochrome P450 2C19 (Homo sapiens, UniProt P33261). Kind of series: Inhibition of human recombinant CYP2C19 expressed in HEK293 cells using 3-cyano-7-ethoxycoumarin substrate substrate preincubated for 30 mins followed by substrate addition and measured after 60 mins by fluorescence assay relative to control. In kind it is ADME, cell-based. The method, boiled down: as §2

A further series has as its target CYP3A4 (Homo sapiens, UniProt P08684). Description: Inhibition of recombinant human CYP3A4 expressed in baker's yeast-derived microsomes (Sacchrosomes) at 10 uM using dibenzylfluorescein substrate by EROD assay relative to control. In kind it is ADME. The following applies: probe dibenzylfluorescein. In outline: as §3
Another series has as its target Cytochrome P450 2D6 (Homo sapiens, UniProt P10635). Kind of series: Inhibition of human recombinant CYP2D6 expressed in HEK293 cells using 7-ethoxy-methyloxy-3-cyanocoumarin substrate substrate preincubated for 30 mins followed by substrate addition and measured after 60 mins by fluorescence assay relative to control. The class given is ADME, cell-based. In outline:
as §2

A further series addresses CYP2C9 (Homo sapiens, UniProt P11712). Kind of series: Inhibition of recombinant human CYP2C9 expressed in baker's yeast-derived microsomes (Sacchrosomes) at 10 uM using 3-cyano-7-ethoxycoumarin substrate by EROD assay relative to control. The class given is ADME. The following applies: probe 3-cyano-7-ethoxycoumarin. In outline:
as §3

Another series addresses CYP2D6 (Homo sapiens, UniProt P10635). Kind of series: Inhibition of recombinant human CYP2D6 expressed in baker's yeast-derived microsomes (Sacchrosomes) at 10 uM using 7-ethoxy-methyloxy-3-cyanocoumarin substrate by EROD assay relative to control. The class given is ADME. Particulars: probe 7-ethoxy-methyloxy-3-cyanocoumarin. The method, boiled down: as §3
The next series has as its target T6, CYP1A2 (Homo sapiens, UniProt P05177).
T6 sequence (P05177 whole entry): T3 sequence (P05177 whole entry)
Kind of series: Inhibition of recombinant human CYP1A2 expressed in baker's yeast-derived microsomes (Sacchrosomes) at 10 uM using 3-cyano-7-ethoxycoumarin substrate by EROD assay relative to control. Particulars: probe 3-cyano-7-ethoxycoumarin. The class given is ADME. The method, boiled down:
as §1

Consider 10 compounds from ChEMBL document CHEMBL4257453, “Identification of karanjin isolated from the Indian beech tree as a potent CYP1 enzyme inhibitor with cellular efficacy via screening of a natural product repository” (Medchemcomm, 2018).

Chain of Cytochrome P450 3A4 (P08684 whole entry): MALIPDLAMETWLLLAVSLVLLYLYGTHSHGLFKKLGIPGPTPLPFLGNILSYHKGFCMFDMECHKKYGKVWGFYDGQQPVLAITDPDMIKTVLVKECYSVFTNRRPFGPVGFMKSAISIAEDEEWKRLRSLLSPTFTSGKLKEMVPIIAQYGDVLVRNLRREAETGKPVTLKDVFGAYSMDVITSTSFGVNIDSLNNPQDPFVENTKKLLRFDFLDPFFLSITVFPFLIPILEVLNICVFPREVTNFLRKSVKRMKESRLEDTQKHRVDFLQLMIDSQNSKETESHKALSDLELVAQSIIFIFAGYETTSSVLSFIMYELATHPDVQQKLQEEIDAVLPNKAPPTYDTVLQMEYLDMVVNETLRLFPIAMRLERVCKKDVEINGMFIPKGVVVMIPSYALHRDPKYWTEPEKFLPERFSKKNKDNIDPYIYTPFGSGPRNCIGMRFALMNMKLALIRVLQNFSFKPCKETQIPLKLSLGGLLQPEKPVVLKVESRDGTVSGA
Chain of CYP3A4 (P08684 whole entry): as above
Chain of Cytochrome P450 2C9 (P11712 whole entry): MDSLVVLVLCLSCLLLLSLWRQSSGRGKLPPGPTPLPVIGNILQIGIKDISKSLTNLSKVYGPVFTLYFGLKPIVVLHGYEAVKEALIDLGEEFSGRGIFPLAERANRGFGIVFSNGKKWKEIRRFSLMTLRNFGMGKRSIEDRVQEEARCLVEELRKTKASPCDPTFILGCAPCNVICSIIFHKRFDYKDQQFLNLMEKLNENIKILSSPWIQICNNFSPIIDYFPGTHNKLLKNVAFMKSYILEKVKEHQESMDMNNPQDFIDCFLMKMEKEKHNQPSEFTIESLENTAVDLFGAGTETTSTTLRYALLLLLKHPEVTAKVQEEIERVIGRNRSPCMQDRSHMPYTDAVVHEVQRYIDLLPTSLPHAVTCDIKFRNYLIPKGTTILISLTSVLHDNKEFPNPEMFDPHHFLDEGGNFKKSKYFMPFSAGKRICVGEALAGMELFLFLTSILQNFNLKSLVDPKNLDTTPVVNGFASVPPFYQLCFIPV
Chain of CYP2C9 (P11712 whole entry): as above
Chain of Cytochrome P450 2D6 (P10635 whole entry): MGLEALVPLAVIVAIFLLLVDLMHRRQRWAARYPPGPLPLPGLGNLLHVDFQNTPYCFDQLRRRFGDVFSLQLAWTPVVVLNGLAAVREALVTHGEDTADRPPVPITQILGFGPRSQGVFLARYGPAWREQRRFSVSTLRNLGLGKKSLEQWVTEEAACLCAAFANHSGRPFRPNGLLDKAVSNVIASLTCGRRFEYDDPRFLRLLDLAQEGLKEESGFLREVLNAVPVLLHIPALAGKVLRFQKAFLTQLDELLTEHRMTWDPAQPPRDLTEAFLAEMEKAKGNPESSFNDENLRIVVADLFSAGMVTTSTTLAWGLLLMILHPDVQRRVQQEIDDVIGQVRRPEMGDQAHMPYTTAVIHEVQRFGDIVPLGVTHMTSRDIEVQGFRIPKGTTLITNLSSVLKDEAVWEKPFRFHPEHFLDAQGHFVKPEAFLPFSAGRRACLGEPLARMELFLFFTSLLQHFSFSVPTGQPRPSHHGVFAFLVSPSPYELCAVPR
Chain of CYP2D6 (P10635 whole entry): as above
Chain of CYP2C19 (P33261 whole entry): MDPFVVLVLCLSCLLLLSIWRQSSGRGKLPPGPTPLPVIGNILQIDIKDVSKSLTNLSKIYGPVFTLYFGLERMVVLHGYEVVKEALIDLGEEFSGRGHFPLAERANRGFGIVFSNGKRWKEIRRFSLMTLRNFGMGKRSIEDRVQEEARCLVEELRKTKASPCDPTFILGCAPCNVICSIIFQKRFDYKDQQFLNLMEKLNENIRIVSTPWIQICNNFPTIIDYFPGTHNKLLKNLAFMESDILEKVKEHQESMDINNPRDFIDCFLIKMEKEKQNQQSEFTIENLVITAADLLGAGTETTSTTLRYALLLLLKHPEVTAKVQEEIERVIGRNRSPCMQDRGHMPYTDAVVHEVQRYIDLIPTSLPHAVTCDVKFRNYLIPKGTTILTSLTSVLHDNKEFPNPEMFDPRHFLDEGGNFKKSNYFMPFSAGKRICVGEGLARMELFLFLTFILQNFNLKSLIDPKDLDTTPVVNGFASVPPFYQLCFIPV
Chain of Cytochrome P450 2C19 (P33261 whole entry): as above

What is called inhibition is the change of the read-out against control, counted positive when it falls. On to `C=CCOc1cc(OCC=C)c2ccc(=O)oc2c1`, for which the inhibition at 10 µM on CYP1A1 [1] was determined as 69%.

Consider `COc1cc2ccc(=O)oc2c2ccoc12` [SPHONDIN], for which, at CYP1A1 [1], the inhibition at 10 µM is 67%.

The term IC50 denotes the midpoint of a concentration-inhibition curve. Broadly, the Ki is a dissociation constant, usually derived from enzyme kinetics or from competition with a known ligand. As to `CC1=CC(=O)c2c(O)cccc2C1=O` [PLUMBAGIN], the inhibition at 1 h, 10 µM on CYP1A1 [2] stood at 86%. The IC50 on Cytochrome P450 1A1 was 2770 nM; on Cytochrome P450 1A2 it was 2460 nM; on Cytochrome P450 3A4 it was greater than 10000 nM; on Cytochrome P450 2C9 it was greater than 10000 nM; at Cytochrome P450 1B1, 6150 nM; at Cytochrome P450 2C19, greater than 10000 nM. Further, at Cytochrome P450 2D6, the half-maximal inhibitory concentration (IC50) was greater than 10000 nM. For the same compound, the inhibitory constant (Ki) at Cytochrome P450 1A1 was determined as 2560 nM; at Cytochrome P450 1A2, 2360 nM. Also, the inhibition at 10 µM is 40% at CYP1B1; 12% on CYP2C19; 15% at CYP3A4; 11% on CYP2C9; 10% at CYP2D6; 55% at CYP1A2.

Regarding `CC(C)(O)C(O)COc1c2occc2cc2ccc(=O)oc12` (stereo not given), the inhibition at 10 µM on CYP1A1 [1] came out at 72%.

`CC1(C)O[C@H]1COc1c2ccoc2cc2oc(=O)ccc12` [OXYPEUCEDANIN]: the inhibition at 10 µM at CYP1A1 [1] was determined as 56%.

On to `Cc1c(O)c2c(c(C(=O)/C=C/c3ccccc3)c1O)OC(C)(C)C=C2`, for which, at CYP1A1 [1], the inhibition at 10 µM amounted to 52%.

As to `COc1ccc2cc3[n+](cc2c1OC)CCc1cc2c(cc1-3)OCO2` [BERBERINE CHLORIDE], the inhibition at 10 µM at CYP1A1 [1] is 48%.

In the case of `COc1ccc2ccc(=O)oc2c1CC=C(C)C` [OSTHOLE], the inhibition at 10 µM at CYP1A1 [1] turned out to be 34%.

Take `O=c1ccc2cc3ccoc3cc2o1` [PSORALEN]: the inhibition at 10 µM on CYP1A1 [1] was 69%.

With `O=C(/C=C/C=C/c1ccc2c(c1)OCO2)N1CCCCC1` [PIPERINE], at CYP1A1 [1], the inhibition at 10 µM was found to be 42%.
